According to ChEMBL document CHEMBL3407437, “Antibacterial drug leads: DNA and enzyme multitargeting” (J Med Chem, 2015):
≈ marks a conversion by molar mass, not a printed value.

Legend:
Staphylococcus aureus [1] = experiment: Antimicrobial activity against Staphylococcus aureus Newman after 9 hrs by spectrophotometry; assay type: functional, organism-based
[2] = Inhibition of Escherichia coli UPPS using FPP/IPP as substrate by spectrophotometry
[3] = Binding affinity to DNA dodecamer complex (CGCGAATTCGCG)2 (unknown origin) assessed as change in melting temperature by differential scanning calorimetry
[4] = Inhibition of Staphylococcus aureus UPPS using FPP/IPP as substrate by spectrophotometry
How it was run: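 Continuous spectrophotometric assay following UPPS-catalysed condensation of FPP with IPP. IC50 from fit of inhibition data to rectangular hyperbolic dose-response function.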

Escherichia coli = experiment: Antimicrobial activity against Escherichia coli K-12 after 3 hrs by broth microdilution method; assay type: functional, organism-based; settings: K-12, 3 h
Staphylococcus aureus [5] = experiment: Antimicrobial activity against Staphylococcus aureus; assay type: functional
[6] = Inhibition of FPPS (unknown origin)
Staphylococcus aureus [7] = experiment: Antimicrobial activity against Staphylococcus aureus assessed as fractional Inhibitory concentration index; assay type: functional
[8] = Inhibition of Staphylococcus aureus UPPS
How it was run: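 Continuous spectrophotometric assay following UPPS-catalysed condensation of FPP with IPP. Reaction contained 400 µM MESG, 25 µM IPP, 2.5 µM FPP, […] pH 7.5, 0.01% Triton X-100 and 1 mM MgCl2. IC50 from fit of inhibition data to rectangular hyperbolic dose-response function.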

Structure (SMILES)	EC50 (Staphylococcus aureus [1]) [µM]	IC50 [2] [µM]	ΔTm [3] [°C]	IC50 [4] [µM]	EC50 (Escherichia coli) [µM]	MIC (Staphylococcus aureus [5]) [µg/mL]	IC50 [6] [µM]	fractional inhibitory concentration index (FICI) (Staphylococcus aureus [7])	IC50 [8] [µM]
S=C(Nc1cccc(C2=NCCN2)c1)c1ccc(-c2ccc(C(=S)Nc3cccc(C4=NCCN4)c3)cc2)cc1	3	9.2	7.1	3.5	58				
O=P(O)(O)C(O)(Cc1cccc(-c2cccc(NS(=O)(=O)c3cccc(S(=O)(=O)Nc4cccc(-c5cccc(CC(O)(P(=O)(O)O)P(=O)(O)O)c5)c4)c3)c2)c1)P(=O)(O)O	100	0.36	-1	0.39	> 1500				
O=C(Nc1cccc(O[C@@H]2O[C@H](CO)[C@@H](O)[C@H](O)[C@H]2O)c1)c1ccc(-c2ccc(C(=O)Nc3cccc(C4=NCCN4)c3)cc2)cc1	570	380	5.8	530	> 1500				
c1cc2cc(-c3ccc(-c4cc5ccc(C6=NCCN6)cc5[nH]4)cc3)[nH]c2cc1C1=NCCN1	0.029	0.36	16	1.7	0.33				
O=C(Nc1cccc(C2=NCCCN2)c1)c1ccc(-c2ccc(C(=O)Nc3cccc(C4=NCCCN4)c3)cc2)cc1	0.23	5.5	10	4.5	0.66				
c1cc2cc(-c3ccc(-c4cc5ccc(C6=NCCCN6)cc5[nH]4)cc3)[nH]c2cc1C1=NCCCN1	0.028	0.68	24	0.47	0.24				
O=C(Nc1cccc(C2=NCCN2)c1)c1ccc(-c2ccc(C(=O)Nc3cccc(C4=NCCN4)c3)cc2)cc1			11			0.25 (≈ 0.473 µM)	2	0.25	0.1
N=C(N)c1ccc(OCCCCCOc2ccc(C(=N)N)cc2)cc1 [PENTAMIDINE]	4.2	400	2.7	240	12				
NCCc1cc(Br)cc(C#Cc2cccc(C#Cc3cc(Br)cc(CCN)c3)c2)c1	7.6	6.1	-0.1	1.4	0.97				
COc1cccc(NC(=O)c2ccc(-c3ccc(C(=O)Nc4cccc(C5=NCCN5)c4)cc3)cc2)c1	7.7	9.4	5.2	2.1	570				
CCCCCCOc1cccc(NC(=O)c2ccc(-c3ccc(C(=O)Nc4cccc(C5=NCCN5)c4)cc3)cc2)c1	280	25	0.7	8.9	> 1500				
C(=C\c1cc2ccc(C3=NCCN3)cc2[nH]1)/c1cc2ccc(C3=NCCN3)cc2[nH]1	0.11	12	20	5.1	1.2				
OC[C@H]1O[C@@H](Oc2cccc(C#Cc3ccc(C#Cc4cccc(C5=NCCN5)c4)cc3)c2)[C@H](O)[C@@H](O)[C@@H]1O	380	14	-1.2	5.6	900				
Cn1cc(NC(=O)c2cc(NC(=O)CNC(=N)N)cn2C)cc1C(=O)NCCC(=N)N [NETROPSIN]	11	1400	16	1000	570				
O=C(Nc1ccc(C2=NCCN2)cc1)c1ccc(C(=O)Nc2ccc(C3=NCCN3)cc2)c([N+](=O)[O-])c1	28	4.8	3.9	4.9	14				
O=C(Nc1cccc(Oc2ccccc2)c1)c1ccc(-c2ccc(C(=O)Nc3cccc(C4=NCCN4)c3)cc2)cc1	10	11	0.6	5.7	> 1500				
